In publication PMC8463927 (Journal of Advanced Research, 2021):

Key:
RAW264.7 cells [1] = test: cAMP and CREB phosphorylation in RAW264.7 cells; format: cell-based, murine; conditions: for effect on arctigenin-induced phosphorylation of CREB: 10 μM with arctigenin 100 μM
Procedure, shortened: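 RAW264.7 cells were exposed to test compound for 15 min under LPS (1 μg/mL) induction, or at 100 μM alongside H89 (10 μM) and/or forskolin (10 μM). Lysates were BCA-normalised and run on 10% SDS-PAGE and nitrocellulose, probed overnight at 4 °C, and detected by chemiluminescence. Intracellular cAMP was measured in 0.1 M HCl lysates by direct ELISA. Mean ± SEM, n = 3.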

PDE4D catalytic domain = PDE4D catalytic domain (Homo sapiens, UniProt Q08499); test: PDEs enzyme assay; format: biochemical
Procedure, shortened: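 Purified PDE4D catalytic domain. Activity was read as hydrolysis of [³H]-cAMP to [³H]-AMP by scintillation proximity assay.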

PDK1 = target: T1, PDK1 (Homo sapiens, UniProt O15530); test: PDK1 kinase assay; format: biochemical; conditions: compared with GSK2334470
T1 sequence (O15530 1-556): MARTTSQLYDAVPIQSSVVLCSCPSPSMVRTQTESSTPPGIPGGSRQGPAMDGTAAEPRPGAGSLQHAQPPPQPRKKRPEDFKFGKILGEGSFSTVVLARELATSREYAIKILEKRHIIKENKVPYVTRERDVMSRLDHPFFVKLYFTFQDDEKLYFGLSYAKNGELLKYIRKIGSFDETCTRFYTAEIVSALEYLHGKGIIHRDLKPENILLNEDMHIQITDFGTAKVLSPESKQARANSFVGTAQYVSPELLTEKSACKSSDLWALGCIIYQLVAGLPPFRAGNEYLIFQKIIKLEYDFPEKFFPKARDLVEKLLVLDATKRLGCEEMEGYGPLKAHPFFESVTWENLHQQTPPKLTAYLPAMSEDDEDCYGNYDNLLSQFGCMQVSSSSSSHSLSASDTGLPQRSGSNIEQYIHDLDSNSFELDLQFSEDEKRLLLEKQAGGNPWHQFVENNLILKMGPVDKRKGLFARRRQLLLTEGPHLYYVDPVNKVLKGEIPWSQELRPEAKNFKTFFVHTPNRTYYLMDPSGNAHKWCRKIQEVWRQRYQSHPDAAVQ

[2] = tested on: LPS-stimulated human PBMCs; test: LPS-induced TNF-α production in human PBMCs; format: cell-based; conditions: PBMC, read-out: IC50 on LPS-induced production of TNF-α
Procedure, shortened: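 Purchased human PBMCs (1 × 10⁶/well) in RPMI-1640 with 10% FBS and 2 mM L-glutamine were stimulated with LPS in the presence of test compound. TNF-α production was measured.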

[3] = tested on: LPS-induced RAW264.7 cells; test: Inflammatory mediators in LPS-induced RAW264.7 cells; format: cell-based, murine
Procedure, shortened: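 RAW264.7 cells in DMEM with 10% FBS at 37 °C and 5% CO₂ were given test compound (100, 30, 10 μM) with LPS (1 μg/mL). Cells were lysed after 3 h for SYBR Green RT-PCR (ΔΔCt). Supernatants were kept for TNF-α and IL-6 ELISA and NO measurement.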

RAW264.7 cells [4] = test: Cytotoxicity on RAW264.7 cells; format: cell-based, murine; conditions: 24 h, CCK8
[5] = tested on: IMQ-induced murine psoriasis; test: IMQ-induced murine psoriatic skin lesions; format: in vivo, BALB/c mice
Procedure, shortened: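 Female BALB/c mice (6–8 weeks, 20–22 g), dorsal skin shaved, got 62.5 mg daily of […] IMQ cream topically for 7 days; groups (n = 7) were normal, IMQ only, and IMQ plus 5% test compound cream. PASI scored blind by 3 investigators. Read-outs: skin cAMP-specific PDE activity normalised to total protein, Ki-67 immunohistochemistry, serum Luminex 17-plex, skin RT-PCR (ΔΔCt), and skin-cell flow cytometry after collagenase IV digestion. Mean ± SEM.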

[6] = Arctigenin concentration in inflamed skin tissues; format: in vivo, mice; conditions: topical application
PDE4 = test: Enzymatic activity of cAMP-specific PDE4 in RAW264.7 cells; format: cell-based, murine; conditions: RAW264.7 and LPS-stimulated RAW264.7 cells
[7] = cited from earlier work

Sequence of PDE4D catalytic domain (Q08499 386-715 limits assumed): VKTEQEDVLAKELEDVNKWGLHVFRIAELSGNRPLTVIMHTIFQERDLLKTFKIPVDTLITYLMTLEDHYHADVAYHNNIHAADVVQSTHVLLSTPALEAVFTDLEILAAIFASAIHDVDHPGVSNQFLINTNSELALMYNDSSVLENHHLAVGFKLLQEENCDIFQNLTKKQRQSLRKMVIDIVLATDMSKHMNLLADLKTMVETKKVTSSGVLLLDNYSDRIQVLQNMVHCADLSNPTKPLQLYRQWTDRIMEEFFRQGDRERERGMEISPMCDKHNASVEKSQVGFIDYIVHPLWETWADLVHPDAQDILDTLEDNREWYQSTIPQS

O=S(=O)(NCCNC/C=C/c1ccc(Br)cc1)c1cccc2cnccc12 [H89, reference compound]
effect on arctigenin-induced phosphorylation of CREB (RAW264.7 cells [1]; 15 min): obviously blocked the effects of arctigenin on phosphorylation of CREB

COc1cc(C[C@H]2C(=O)OC[C@@H]2Cc2ccc(OC)c(OC)c2)ccc1O [Arctigenin]
IC50 (PDE4D catalytic domain): 3.76 ± 0.28 µM | inhibition on PDK1 (PDK1): negligible | IC50 [2]: 35.2 ± 6.01 µM | production of TNF-α and IL-6 ([3]; 100, 30, and 10 μM, LPS 24 h, ELISA, dose-dependent): reduce the production of TNF-α and IL-6 | mRNA expression level of TNF-α and IL-6 ([3]; LPS 3 h, RT-PCR): decreased the mRNA expression level | iNOS and COX-2 mRNA ([3]; concentration-dependent): downregulated | cytotoxicity (RAW264.7 cells [4]): not associated with the cytotoxicity | phosphorylation of CREB (RAW264.7 cells [1]; 15 min, western blot): led to the phosphorylation of CREB | intracellular cAMP (RAW264.7 cells [1]; 30 min, concentration-dependent): significant elevation of intracellular cAMP | serum IL-10 ([5]; Luminex assay): promote the secretion of IL-10 | serum inflammatory cytokines ([5]; Luminex assay): reduce the production of inflammatory cytokines | CCR6 and CXCR3 on CD45+ leukocytes ([5]; flow cytometry): suppressed the protein expression of CCR6 and CXCR3 | skin myeloid cells, macrophages, neutrophils, DCs ([5]; flow cytometry): decreased when treated with arctigenin | skin-infiltrated leukocytes, APCs, T cells, γδT cells ([5]; flow cytometry): reduced upon arctigenin treatment | expression of chemokines in inflamed skins ([5]; gene expression): suppress the expression of chemokines | expression of inflammatory cytokines in inflamed tissues ([5]; mRNA level): extensively attenuated | Ki-67 positive staining in the epidermis ([5]; topical 5% arctigenin cream): reduced | activity of cAMP-specific PDEs in skins ([5]; topical 5% arctigenin cream): obviously reversed | cumulative PASI scores ([5]; topical 5% arctigenin cream): decreased the cumulative PASI scores | skin level of cAMP ([5]; topical 5% arctigenin cream): upregulate the skin level of cAMP | splenomegaly (spleen index) ([5]; topical 5% arctigenin cream): ameliorate the concomitant splenomegaly | epidermal thickening ([5]; topical 5% arctigenin cream, H&E): dramatically improved the epidermal thickening | body weight loss ([5]; topical 5% arctigenin cream, daily): significantly reversed the body weight loss | therapeutic effect, topical vs oral ([5]; topical 5% cream vs oral 100 mg/kg): better therapeutic effect | phosphorylation of CREB in skins ([5]; western blot): promote the phosphorylation of CREB | concentration in the inflamed skin tissues [6]: 29.67 ± 15.42 μg/g skin samples | enzymatic activity of PDE4 in cells (PDE4): inhibit the enzymatic activity of PDE4 in the concentration-dependent manner | plasma concentration ([7]; oral administration, several animal species, ref [4], [35]): undetectable | tissue accumulation in brain ([7]; ref [34]): lower than that in intestine, liver, kidney, lung, and heart

C=C[C@@]1(C)CC(=O)[C@]2(O)[C@@]3(C)[C@@H](O)CCC(C)(C)[C@@H]3[C@H](O)[C@H](OC(C)=O)[C@@]2(C)O1 [forskolin, reference compound]
effect on arctigenin-induced phosphorylation of CREB (RAW264.7 cells [1]; 15 min): further enhance the effects of arctigenin on promoting the phosphorylation of CREB
